Results from ChEMBL document CHEMBL2010803, “Novel NSAID 1-acyl-4-cycloalkyl/arylsemicarbazides and 1-acyl-5-benzyloxy/hydroxy carbamoylcarbazides as potential anticancer agents and antioxidants” (Eur J Med Chem, 2012).
pIC50: −log10 of the molar value. The source made the active and inactive calls. The calls are words filed in the database; no cut-off is given here.

Assays:
Vaccinia virus = assay: Antiviral activity against Vaccinia virus infected in human lung fibroblast assessed as inhibition of virus-induced cytopathic effect at 0.32 to 100 uM; assay type: functional, organism-based; settings: Orthopoxvirus vaccinia
[1] = test system: Radical scavenging activity; assay: Antioxidant activity assessed as DPPH free radical scavenging activity at 100 uM after 60 mins by spectrophotometric analysis; assay type: functional
Method in brief: (§1)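 0.05 mM DPPH in absolute ethanol mixed with an equal volume of compound in DMSO (final 100 μM). Shaken and left 20 or 60 min, then absorbance read at 517 nm and percent activity calculated. Three replicates, averaged.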

[2] = test system: Vesicular stomatitis virus; assay: Antiviral activity against VSV infected in human lung fibroblast assessed as inhibition of virus-induced cytopathic effect at 0.32 to 100 uM; assay type: functional, organism-based
Influenza B virus = assay: Antiviral activity against Influenza B virus infected in MDCK cells assessed as inhibition of virus-induced cytopathic effect at 0.32 to 100 uM; assay type: functional, organism-based
Method in brief: (§2)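 Confluent MDCK monolayers were infected in the presence of the compound at 100, 40, 8, 1.6 and 0.32 μM. Viral cytopathicity was scored once it was complete in untreated infected control cultures.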

Coxsackievirus B4 [3] = assay: Antiviral activity against Coxsackievirus B4 infected in human cervix carcinoma cells assessed as inhibition of virus-induced cytopathic effect at 0.32 to 100 uM; assay type: functional, organism-based
Method in brief: (§3)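 Confluent cell cultures were infected with 100 CCID50 of virus in the presence of test compound at 100, 40, 8, 1.6 and 0.32 μM. Cytopathic effect was scored once it was complete in untreated infected controls.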

NCI-H460 = assay: Cytostatic activity against human NCI-H460 cells after 72 hrs by MTT assay; assay type: functional, cell-based; settings: NCI-H460, 72 h
Method in brief: (§4)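 Monolayers in DMEM with 10% FBS, 2 mM L-glutamine and penicillin/streptomycin, 37 °C, 5% CO2. Seeded at 1–3 × 10^4 cells/ml, then compound added in tenfold dilutions (10⁻⁸–10⁻⁴ M) for 72 h. MTT read at 570 nm; percent growth taken against time-zero and untreated controls. IC50 by linear regression; quadruplicate, at least two experiments.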

Feline coronavirus = assay: Antiviral activity against Feline coronavirus infected in feline CRFK cells assessed as inhibition of virus-induced cytopathic effect at 0.32 to 100 uM; assay type: functional, organism-based; method in brief: as §3
Influenza A virus [4] = assay: Antiviral activity against Influenza A virus H3N2 infected in MDCK cells assessed as inhibition of virus-induced cytopathic effect at 0.32 to 100 uM; assay type: functional, organism-based; method in brief: as §2
Felid alphaherpesvirus 1 = assay: Antiviral activity against Feline herpesvirus infected in feline CRFK cells assessed as inhibition of virus-induced cytopathic effect at 0.32 to 100 uM; assay type: functional, organism-based; method in brief: as §3
HCT-116 = assay: Cytostatic activity against human HCT116 cells after 72 hrs by MTT assay; assay type: functional, cell-based; settings: HCT-116, 72 h; method in brief: as §4
[5] = test system: Human immunodeficiency virus 1; assay: Antiviral activity against HIV1 3B infected in human CEM cells assessed as inhibition of virus-induced CEM giant cell formation at 0.32 to 100 uM after 4 days; assay type: functional, organism-based; settings: CCRF-CEM
Method in brief: (§5)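 CEM cells (~3 × 10^5 cells/cm³) exposed to 100 CCID50/ml of virus and seeded into wells holding compound dilutions. Incubated 4 days at 37 °C, then giant cell formation examined microscopically.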

Glycine max = assay: Inhibition of soybean LOX assessed as conversion of sodium linoleate to 13- hydroperoxylinoleic acid at 100 uM
Human respirovirus 3 = assay: Antiviral activity against Parainfluenza virus 3 infected in african green monkey Vero cells assessed as inhibition of virus-induced cytopathic effect at 0.32 to 100 uM; assay type: functional, organism-based; method in brief: as §3
[6] = test system: Vesicular stomatitis virus; assay: Antiviral activity against Vesicular stomatitis virus infected in human cervix carcinoma cells assessed as inhibition of virus-induced cytopathic effect at 0.32 to 100 uM; assay type: functional, organism-based
Method in brief: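 Confluent human cervix carcinoma (HeLa) cultures received 100 CCID50 of VSV together with the compound at 100, 40, 8, 1.6 or 0.32 μM. Cytopathicity was read at the point of full CPE in infected, untreated control wells.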

[7] = test system: Mammalian orthoreovirus 1; assay: Antiviral activity against Reovirus-1 infected in african green monkey Vero cells assessed as inhibition of virus-induced cytopathic effect at 0.32 to 100 uM; assay type: functional, organism-based; method in brief: as §3
Influenza A virus [8] = assay: Antiviral activity against Influenza A virus H1N1 infected in MDCK cells assessed as inhibition of virus-induced cytopathic effect at 0.32 to 100 uM; assay type: functional, organism-based; method in brief: as §2
Coxsackievirus B4 [9] = assay: Antiviral activity against Coxsackievirus B4 infected in african green monkey Vero cells assessed as inhibition of virus-induced cytopathic effect at 0.32 to 100 uM; assay type: functional, organism-based; method in brief: as §3
Sindbis virus = assay: Antiviral activity against Sindbis virus infected in african green monkey Vero cells assessed as inhibition of virus-induced cytopathic effect at 0.32 to 100 uM; assay type: functional, organism-based; method in brief: as §3
CCRF-CEM = assay: Cytostatic activity against human CEM cells after 3 days by coulter counter analysis; assay type: functional, cell-based; settings: 72 h
Method in brief: (§6)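 300,000–500,000 cells/ml mixed 1:1 with compound dilutions and incubated at 37 °C for 2 days (L1210) or 3 days (CEM, HeLa). Cell number counted with a Coulter counter; HeLa trypsinized before counting.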

MCF7 = assay: Cytostatic activity against human MCF7 cells after 72 hrs by MTT assay; assay type: functional, cell-based; settings: MCF7, 72 h; method in brief: as §4
Human alphaherpesvirus 2 = assay: Antiviral activity against HSV2 G infected in human lung fibroblast assessed as inhibition of virus-induced cytopathic effect at 0.32 to 100 uM; assay type: functional, organism-based; settings: strain G; method in brief: as §3
[10] = test system: Radical scavenging activity; assay: Antioxidant activity assessed as DPPH free radical scavenging activity at 100 uM after 20 mins by spectrophotometric analysis; assay type: functional; method in brief: as §1
[11] = test system: Human immunodeficiency virus 2; assay: Antiviral activity against HIV2 ROD infected in human CEM cells assessed as inhibition of virus-induced CEM giant cell formation at 0.32 to 100 uM after 4 days; assay type: functional, organism-based; settings: ISOLATE ROD, CCRF-CEM; method in brief: as §5
L1210 = assay: Cytostatic activity against mouse L1210 cells after 2 days by coulter counter analysis; assay type: functional, cell-based; settings: L1210, 48 h; method in brief: as §6
Human alphaherpesvirus 1 = assay: Antiviral activity against HSV1 KOS infected in human lung fibroblast assessed as inhibition of virus-induced cytopathic effect at 0.32 to 100 uM; assay type: functional, organism-based; method in brief: as §3
[12] = test system: Respiratory syncytial virus; assay: Antiviral activity against RSV infected in human cervix carcinoma cells assessed as inhibition of virus-induced cytopathic effect at 0.32 to 100 uM; assay type: functional, organism-based; method in brief: as §3
Punta Toro virus = assay: Antiviral activity against Punta Toro virus infected in african green monkey Vero cells assessed as inhibition of virus-induced cytopathic effect at 0.32 to 100 uM; assay type: functional, organism-based; method in brief: as §3
[13] = Antioxidant activity assessed as inhibition of AAPH-induced linoleic acid lipid peroxidation by measuring conjugated diene hydroperoxide level; assay type: functional; parameters: concentration or dose not given beside the values
Method in brief: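 Linoleic acid sodium salt (10 μL of 16 mM) in 0.05 M phosphate buffer pH 7.4 at 37 °C. Oxidation started under air with 50 μL of 40 mM AAPH. Conjugated diene hydroperoxide formation followed as absorbance rise at 234 nm; control contains the same DMSO level. At least triplicate.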

HeLa = assay: Cytostatic activity against human HeLa cells after 3 days by coulter counter analysis; assay type: functional, cell-based; settings: 72 h; method in brief: as §6
[14] = dose or concentration not given here

| SMILES | inhibition (Vaccinia virus) | Activity [1] | inhibition [2] | inhibition (Influenza B virus) | inhibition (Coxsackievirus B4 [3]) | pIC50 (NCI-H460) | inhibition (Feline coronavirus) | inhibition (Influenza A virus [4]) | inhibition (Felid alphaherpesvirus 1) | pIC50 (HCT-116) | inhibition [5] | inhibition (Glycine max) | inhibition (Human respirovirus 3) | inhibition [6] | inhibition [7] | inhibition (Influenza A virus [8]) | inhibition (Coxsackievirus B4 [9]) | inhibition (Sindbis virus) | pIC50 (CCRF-CEM) | pIC50 (MCF7) | further results |
| --- | --- | --- | --- | --- | --- | --- | --- | --- | --- | --- | --- | --- | --- | --- | --- | --- | --- | --- | --- | --- | --- |
| CC(C)Cc1ccc(C(C)C(=O)NNC(=O)NC2CCCCC2)cc1 (stereo unspecified) | inactive | inactive | inactive | inactive | inactive | 4.46 | inactive | inactive | inactive | 4.55 | inactive | inactive | inactive | inactive | inactive | inactive | inactive | inactive | 4.28 | 4.72 | inhibition (Human alphaherpesvirus 2): inactive; Activity [10]: inactive; inhibition [11]: inactive; pIC50 (L1210): 4.52; inhibition (Human alphaherpesvirus 1): inactive; inhibition [12]: inactive; inhibition (Punta Toro virus): inactive; inhibition [13, 14]: 33%; pIC50 (HeLa): 4.16 |
| CC(C(=O)NNC(=O)NOCc1ccccc1)c1cccc(Cc2ccccc2)c1 (stereo unspecified) | inactive | 6% | inactive | inactive | inactive | 4.09 | inactive | inactive | inactive | 4.25 | inactive | inactive | inactive | inactive | inactive | inactive | inactive | inactive | 4.00 | 4.39 | inhibition (Human alphaherpesvirus 2): inactive; Activity [10]: 3%; inhibition [11]: inactive; pIC50 (L1210): 4.10; inhibition (Human alphaherpesvirus 1): inactive; inhibition [12]: inactive; inhibition (Punta Toro virus): inactive; inhibition [13]: inactive; pIC50 (HeLa): 4.11 |
| CC(C)Cc1ccc(C(C)C(=O)NNC(=O)NC2CCCC2)cc1 (stereo unspecified) | inactive | 7% | inactive | inactive | inactive | 4.49 | inactive | inactive | inactive | 4.49 | inactive | inactive | inactive | inactive | inactive | inactive | inactive | inactive | 4.13 | 4.74 | inhibition (Human alphaherpesvirus 2): inactive; Activity [10]: 4%; inhibition [11]: inactive; pIC50 (L1210): 3.99; inhibition (Human alphaherpesvirus 1): inactive; inhibition [12]: inactive; inhibition (Punta Toro virus): inactive; inhibition [13, 14]: 26%; pIC50 (HeLa): 4.10 |
| CC(C(=O)NNC(=O)NOCc1ccccc1)c1cccc(Oc2ccccc2)c1 (stereo unspecified) | inactive | inactive | inactive | inactive | inactive | < 4.00 | inactive | inactive | inactive | 4.12 | inactive | 6% | inactive | inactive | inactive | inactive | inactive | inactive | 4.04 | 4.09 | inhibition (Human alphaherpesvirus 2): inactive; Activity [10]: inactive; inhibition [11]: inactive; pIC50 (L1210): 4.08; inhibition (Human alphaherpesvirus 1): inactive; inhibition [12]: inactive; inhibition (Punta Toro virus): inactive; inhibition [13, 14]: 8%; pIC50 (HeLa): 4.12 |
